Experiments:
NCI-H322M = assay: Cytotoxicity against human NCI-H322M cells; type: functional
SK-OV-3 = assay: Cytotoxicity against human SKOV3 cells; type: functional
MDA-N = assay: Cytotoxicity against human MDA-N cells; type: functional
M14 = assay: Cytotoxicity against human M14 cells; type: functional
A549 = assay: Cytotoxicity against human A549 cells; type: functional
TK-10 = assay: Cytotoxicity against human TK10 cells; type: functional
RXF 393 = assay: Cytotoxicity against human RXF393 cells; type: functional
MOLT-4 = assay: Cytotoxicity against human MOLT4 cells; type: functional
SF-295 = assay: Cytotoxicity against human SF295 cells; type: functional
HOP-92 = assay: Cytotoxicity against human HOP92 cells; type: functional
SF-268 = assay: Cytotoxicity against human SF268 cells; type: functional
NCI-H460 = assay: Cytotoxicity against human NCI-H460 cells; type: functional
CAKI-1 = assay: Cytotoxicity against human Caki1 cells; type: functional
NCI-H23 = assay: Cytotoxicity against human NCI-H23 cells; type: functional
MCF7 = assay: Cytotoxicity against human MCF7 cells; type: functional
HCC 2998 = assay: Cytotoxicity against human HCC2998 cells; type: functional
HT-29 = assay: Cytotoxicity against human HT-29 cells; type: functional
SF-539 = assay: Cytotoxicity against human SF539 cells; type: functional
SN12C = assay: Cytotoxicity against human SN12C cells; type: functional
OVCAR-8 = assay: Cytotoxicity against human OVCAR8 cells; type: functional
SK-MEL-28 = assay: Cytotoxicity against human SK-MEL-28 cells; type: functional
[1] = Cytotoxicity against human Hs 578T cells; type: functional
HCT-15 = assay: Cytotoxicity against human HCT15 cells; type: functional
A498 = assay: Cytotoxicity against human A498 cells; type: functional
OVCAR-4 = assay: Cytotoxicity against human OVCAR4 cells; type: functional
OVCAR-3 = assay: Cytotoxicity against human OVCAR-3 cells; type: functional
HCT-116 = assay: Cytotoxicity against human HCT116 cells; type: functional
HL-60 = assay: Cytotoxicity against human HL60 cells after 72 hrs by MTT assay; type: functional, cell-based; conditions: HL-60, 72 h
In short: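 HL-60 leukemia cells kept in RPMI 1640 with 10% fetal bovine serum, L-glutamine, 100 units/mL penicillin and 100 μg/mL streptomycin. Cells at 3 × 10^4 cells/mL exposed continuously to compound for 72 h. Growth read by MTT reduction. IC50 (50% inhibition) calculated from each compound's dose–response curve.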

MDA-MB-435 = assay: Cytotoxicity against human MDA-MB-435 cells; type: functional
SR = assay: Cytotoxicity against human SR cells; type: functional
UO-31 = assay: Cytotoxicity against human UO31 cells; type: functional
OVCAR-5 = assay: Cytotoxicity against human OVCAR5 cells; type: functional
IGROV-1 = assay: Cytotoxicity against human IGROV1 cells; type: functional
KM12 = assay: Cytotoxicity against human KM12 cells; type: functional
SNB-75 = assay: Cytotoxicity against human SNB75 cells; type: functional
T47D = assay: Cytotoxicity against human T47D cells; type: functional
UACC-62 = assay: Cytotoxicity against human UACC62 cells; type: functional
NCI-H522 = assay: Cytotoxicity against human NCI-H522 cells; type: functional
K562 = assay: Cytotoxicity against human K562 cells; type: functional
BT-549 = assay: Cytotoxicity against human BT549 cells; type: functional
[2] = Cytotoxicity against human […] cells; type: functional
DU-145 = assay: Cytotoxicity against human DU145 cells; type: functional
ACHN = assay: Cytotoxicity against human ACHN cells; type: functional
[3] = read-out: pLC50 (the source's name) (converted)

Compound `COc1ccc(C(=O)O[C@H]2[C@H](O[C@@H]3[C@@H](OC(C)=O)[C@H](O[C@H]4C[C@H]5[C@@H]6CC=C7C[C@@H](O)CC[C@]7(C)[C@H]6CC[C@]5(C)[C@@]4(O)[C@H](C)C(=O)CCC(C)C)OC[C@@H]3O)OC[C@@H](O)[C@@H]2O)cc1` has a GI50 (NCI-H322M) of 26.9 nM, a CC50 (NCI-H322M; [3]) of 5010 nM and a TGI (NCI-H322M; read-out: pTGI (converted)) of 1290 nM. It also gave a GI50 (SK-OV-3) of 3.98 nM, a CC50 (SK-OV-3; [3]) of 10000 nM and a TGI (SK-OV-3; read-out: pTGI (converted)) of 1200 nM. The GI50 (MDA-N) was 0.776 nM, the CC50 (MDA-N; [3]) was 490 nM and the TGI (MDA-N; read-out: pTGI (converted)) was 8.91 nM. For the same compound, the GI50 (M14) was 0.269 nM, the CC50 (M14; [3]) was 51.3 nM and the TGI (M14; read-out: pTGI (converted)) was 0.955 nM. For the same compound, the GI50 (A549) was 0.457 nM, the CC50 (A549; [3]) was 8130 nM and the TGI (A549; read-out: pTGI (converted)) was 2090 nM. It also gave a GI50 (TK-10) of 77.6 nM, a CC50 (TK-10; [3]) of 8910 nM and a TGI (TK-10; read-out: pTGI (converted)) of 1910 nM. It also gave a GI50 (RXF 393) of 0.0708 nM, a CC50 (RXF 393; [3]) of 407 nM and a TGI (RXF 393; read-out: pTGI (converted)) of 18.2 nM. The GI50 (MOLT-4) was 0.0977 nM, the CC50 (MOLT-4; [3]) was 457 nM and the TGI (MOLT-4; read-out: pTGI (converted)) was 11 nM. It also gave a GI50 (SF-295) of 0.0479 nM, a CC50 (SF-295; [3]) of 30.2 nM and a TGI (SF-295; read-out: pTGI (converted)) of 2.29 nM. For the same compound, the GI50 (HOP-92) was 1.1 nM, the CC50 (HOP-92; [3]) was 3020 nM and the TGI (HOP-92; read-out: pTGI (converted)) was 32.4 nM. It also gave a GI50 (SF-268) of 2.4 nM, a CC50 (SF-268; [3]) of 7410 nM and a TGI (SF-268; read-out: pTGI (converted)) of 851 nM. The GI50 (NCI-H460) was 0.159 nM, the CC50 (NCI-H460; [3]) was 2190 nM and the TGI (NCI-H460; read-out: pTGI (converted)) was 33.9 nM. For the same compound, the GI50 (CAKI-1) was 1.7 nM, the CC50 (CAKI-1; [3]) was 871 nM and the TGI (CAKI-1; read-out: pTGI (converted)) was 49 nM. It also gave a GI50 (NCI-H23) of 0.363 nM, a CC50 (NCI-H23; [3]) of 1290 nM and a TGI (NCI-H23; read-out: pTGI (converted)) of 110 nM. For the same compound, the GI50 (MCF7) was 0.813 nM, the CC50 (MCF7; [3]) was 3630 nM and the TGI (MCF7; read-out: pTGI (converted)) was 1200 nM. It also gave a GI50 (HCC 2998) of 30.2 nM, a CC50 (HCC 2998; [3]) of 4370 nM and a TGI (HCC 2998; read-out: pTGI (converted)) of 1910 nM. For the same compound, the GI50 (HT-29) was 0.363 nM, the CC50 (HT-29; [3]) was 3720 nM and the TGI (HT-29; read-out: pTGI (converted)) was 302 nM. The GI50 (SF-539) was 0.1 nM, the CC50 (SF-539; [3]) was 182 nM and the TGI (SF-539; read-out: pTGI (converted)) was 4.47 nM. The GI50 (SN12C) was 1290 nM, the CC50 (SN12C; [3]) was 6760 nM and the TGI (SN12C; read-out: pTGI (converted)) was 2880 nM. The GI50 (OVCAR-8) was 15.1 nM, the CC50 (OVCAR-8; [3]) was 5370 nM and the TGI (OVCAR-8; read-out: pTGI (converted)) was 1580 nM. For the same compound, the GI50 (SK-MEL-28) was 0.182 nM, the CC50 (SK-MEL-28; [3]) was 25.7 nM and the TGI (SK-MEL-28; read-out: pTGI (converted)) was 1.1 nM. It also gave a GI50 [1] of 0.0537 nM, a CC50 [1, 3] of 2000 nM and a TGI ([1]; read-out: pTGI (converted)) of 0.741 nM. For the same compound, the GI50 (HCT-15) was 11 nM, the CC50 (HCT-15; [3]) was 692 nM and the TGI (HCT-15; read-out: pTGI (converted)) was 95.5 nM. It also gave a GI50 (A498) of 0.24 nM, a CC50 (A498; [3]) of 141 nM and a TGI (A498; read-out: pTGI (converted)) of 2.19 nM. It also gave a GI50 (OVCAR-4) of 3.63 nM, a CC50 (OVCAR-4; [3]) of 5750 nM and a TGI (OVCAR-4; read-out: pTGI (converted)) of 2190 nM. For the same compound, the GI50 (OVCAR-3) was 9.55 nM, the CC50 (OVCAR-3; [3]) was 4680 nM and the TGI (OVCAR-3; read-out: pTGI (converted)) was 2000 nM. For the same compound, the GI50 (HCT-116) was 0.38 nM, the CC50 (HCT-116; [3]) was 1290 nM and the TGI (HCT-116; read-out: pTGI (converted)) was 191 nM. The GI50 (HL-60) was 0.0347 nM, the IC50 (HL-60) was 0.25 nM and the TGI (HL-60; read-out: pTGI (converted)) was 182 nM. For the same compound, the GI50 (MDA-MB-435) was 0.575 nM, the CC50 (MDA-MB-435; [3]) was 407 nM and the TGI (MDA-MB-435; read-out: pTGI (converted)) was 8.91 nM. The GI50 (SR) was 0.12 nM, the CC50 (SR; [3]) was 6310 nM and the TGI (SR; read-out: pTGI (converted)) was 129 nM. The GI50 (UO-31) was 0.617 nM, the CC50 (UO-31; [3]) was 30.2 nM and the TGI (UO-31; read-out: pTGI (converted)) was 1.41 nM. The GI50 (OVCAR-5) was 50.1 nM, the CC50 (OVCAR-5; [3]) was 5890 nM and the TGI (OVCAR-5; read-out: pTGI (converted)) was 2000 nM. For the same compound, the GI50 (IGROV-1) was 1.51 nM, the CC50 (IGROV-1; [3]) was 6920 nM and the TGI (IGROV-1; read-out: pTGI (converted)) was 1910 nM. The GI50 (KM12) was 0.407 nM, the CC50 (KM12; [3]) was 1100 nM and the TGI (KM12; read-out: pTGI (converted)) was 39.8 nM. It also gave a GI50 (SNB-75) of 0.0417 nM, a CC50 (SNB-75; [3]) of 3020 nM and a TGI (SNB-75; read-out: pTGI (converted)) of 3.24 nM. It also gave a GI50 (T47D) of 5.13 nM, a CC50 (T47D; [3]) of 7760 nM and a TGI (T47D; read-out: pTGI (converted)) of 1510 nM. For the same compound, the GI50 (UACC-62) was 0.309 nM, the CC50 (UACC-62; [3]) was 3.63 nM and the TGI (UACC-62; read-out: pTGI (converted)) was 1.29 nM. For the same compound, the GI50 (NCI-H522) was 0.363 nM, the CC50 (NCI-H522; [3]) was 324 nM and the TGI (NCI-H522; read-out: pTGI (converted)) was 5.37 nM. For the same compound, the GI50 (K562) was 0.219 nM, the CC50 (K562; [3]) was 10000 nM and the TGI (K562; read-out: pTGI (converted)) was 14.1 nM. It also gave a GI50 (BT-549) of 1.82 nM, a CC50 (BT-549; [3]) of 4570 nM and a TGI (BT-549; read-out: pTGI (converted)) of 1700 nM. For the same compound, the GI50 [2] was 0.038 nM, the CC50 [2, 3] was 2090 nM and the TGI ([2]; read-out: pTGI (converted)) was 0.219 nM. The GI50 (DU-145) was 3.71 nM, the CC50 (DU-145; [3]) was 4270 nM and the TGI (DU-145; read-out: pTGI (converted)) was 1510 nM. The GI50 (ACHN) was 7.94 nM, the CC50 (ACHN; [3]) was 7240 nM and the TGI (ACHN; read-out: pTGI (converted)) was 2190 nM.
